Test results published in paper PMC3268354 (Bioorganic & Medicinal Chemistry Letters, 2012).

System: cPLA2α
Assay: reported cPLA2α inhibition of training and test set compounds
Format: biochemical
Conditions: assigned from reported activity of training set compounds

Row | Compound | Class (activity class assigned for HipHop refine model)
1 | CCCCCCCCCCCCCCC(=O)C(=O)NCCCC(=O)O [Compound 1] | Active
2 | O=C(COc1ccc(SCCCCCc2ccccc2)cc1)COc1ccc(C(=O)O)cc1 [Compound 6] | Highly active
3 | CCCCCCCCCCOc1ccc(OCC(=O)COc2ccc(C(=O)O)cc2)cc1 [Compound 7] | Highly active
4 | O=C(COc1ccc(SCCCCSc2nccs2)cc1)COc1ccc(C(=O)O)cc1 [Compound 14] | Active
5 | O=C(COc1ccc(C(=O)O)cc1)COc1ccc(C(=O)NCCCCc2ccccc2)cc1 [Compound 16] | Inactive
6 | CN(CCc1ccccc1)C(=O)CSc1ccc(OCC(=O)COc2ccc(C(=O)O)cc2)cc1 [Compound 17] | Inactive
7 | Cn1ccnc1SCCCCOc1ccc(OCC(=O)COc2ccc(C(=O)O)cc2)cc1 [Compound 18] | Inactive

System: cPLA2α-mediated AA release in human monocytes
Assay: cPLA2α-mediated AA release in Ca2+-ionophore A23187-stimulated human monocytes
Format: cell-based
Conditions: human monocytes stimulated with A23187
In short: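 Human monocytes were stimulated with Ca2+-ionophore A23187 in the presence of test compound, and arachidonic acid release was measured. Inhibition is expressed as IC50. A reference cPLA2α inhibitor was run as an assay control.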

Row | Compound | inhibition of AA release
8 | N-{(2S,4R)-4-(biphenyl-2-ylmethyl-isobutyl-amino)-1-[2-(2,4-difluorobenzoyl)-benzoyl]-pyrrolidin-2-ylmethyl}-3-[4-(2,4-dioxothiazolidin-5-ylidenemethyl)-phenyl]acrylamide [Compound 43] | inhibited AA release as expected
